This is an account of results in ChEMBL document CHEMBL1142098, “A xanthocillin-like alkaloid from the insect pathogenic fungus Cordyceps brunnearubra BCC 1395” (J Nat Prod, 2007).

Data set [1] is described as follows: Cytotoxicity against human BC cells upto 56 uM. Format: cell-based. The settings on record: for Activity: human, bc. The gist of the method: (§1)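 Cytotoxicity was measured by a colorimetric method on purified compounds. The cells were human epidermoid carcinoma (KB), human breast cancer (BC), human lung cancer (NCI-H187) and African green monkey kidney fibroblast (Vero) cells.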

Another data set concerns KB. Nature of the data set: Cytotoxicity against human KB cells upto 56 uM. Format: cell-based. Put shortly: as §1
A further data set relates to Plasmodium falciparum. The data set is described as follows: Antimalarial activity against multidrug-resistant Plasmodium falciparum K1. Format: functional, organism-based. The gist of the method: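 Microculture radioisotope assay against the multidrug-resistant K1 strain of P. falciparum, with IC50 read out. Dihydroartemisinin was run as the reference standard in the same assay system.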

The nature of data set [2]: Cytotoxicity against human NCI-H187 cells upto 56 uM. Format: cell-based. The gist of the method:
as §1

A further data set deals with Vero. Nature of the data set: Cytotoxicity against Vero cells upto 140 uM. Format: cell-based. The settings on record: chlorocebus sabaeus. Put shortly:
as §1

Calls of active or inactive are those of the source. No cut-off for these calls is given here.

With `CC(=O)O/C=N/C(=C\c1ccc(OC(C)=O)c(OC(C)=O)c1)C(=C/c1ccc(OC(C)=O)c(OC(C)=O)c1)/N=C/OC(C)=O`, the Activity entry (in data set [1]; in the data set with KB; in data set [2]; in the data set with Vero) was “Not Active” throughout. For the same compound, in the data set with Plasmodium falciparum, the result was inactive.

Take `COc1ccc(/C=C(/C(=C/c2ccc(OC)c(OC)c2)N(C)C=O)N(C)C=O)cc1OC`: the Activity result (in data set [1]; with KB; in data set [2]; in the data set with Vero) was “Not Active” each time. Besides, the result with Plasmodium falciparum was inactive.

Consider `O=CNC(=C\c1ccc(O)c(O)c1)/C(=C/c1ccc(O)c(O)c1)NC=O` [CORDYFORMAMIDE], for which the IC50 (in general, the concentration that inhibits the measured activity by half) worked out at 39 µM in data set [1] (Homo sapiens, BC) and 18 µM in the data set on Plasmodium falciparum. For the same compound, the Activity entry (with KB; in data set [2]; in the data set with Vero) was “Not Active” each time.

`C[C@H]1[C@@H](O)O[C@@H]2O[C@@]3(C)CC[C@H]4[C@H](C)CC[C@@H]1[C@@]24OO3` [ARTENIMOL] registered an IC50 with Plasmodium falciparum of 0.0042 µM.
